STAT1 inh = STAT1 signaling inhibition; AID 920; hit rate 0.35% among 200,000; NIH 3T3 STAT1-luciferase reporter, IFN-gamma, luminescence; inhibition, % at 5.5 µM;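 active means inhibition above a set limit, the mean inhibition across all tested compounds plus 3 SD, cut at about 34% in these data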;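 further: 0% = IFN-gamma with DMSO and 100% = IFN-gamma with 300 µM nifuroxazide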
STAT3 blocker = STAT3 signaling inhibition. AID 862. U3A cells, IL-6 STAT3-luciferase reporter, luminescence; host cell line lacks STAT1. inhibition, % at 5.5 µM. hit rate 0.89% among 190,000;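 active means inhibition above the mean inhibition across all screened compounds plus 3 SD, cut at about 44% in these data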;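 further: 0% = DMSO only wells and 100% = 100 µM nifuroxazide control wells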
STAT1 act = STAT1 signaling activation; NIH 3T3 STAT1-luciferase reporter, IFN-gamma, luminescence; 100% = IFN-gamma alone, no compound; activation (% of control), % at 5.5 µM; hit rate 2.6% among 200,000;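 active means activation above the screen-wide mean activation plus 3 SD, cut at about 130% in these data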;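 further: raw ratio to IFN-gamma control signal so 100% means no change and 0% no light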
NF-kB expr up = raises NF-kB expression in human neuronal cells | AID 1239 | fold change at 12.5 µM | hit rate 1.6% among 190,000 | NF-kB reporter expression; hits give high values; in the data active means fold change above about 3.3
STAT3 activator = increases IL-6 driven STAT3 reporter signal | U3A cells, IL-6 STAT3-luciferase reporter, luminescence; 100% = signal with IL-6 EC80 alone | activation (% of control), % at 5.6 µM | hit rate 0.91% among 190,000;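 active means activation above the screen-wide mean of compound activation plus 3 SD, cut at about 130% in these data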;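 further: 0% = background luminescence of wells with medium and substrate only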
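Material: STAT3-luciferase reporter U3A cells; Probe or stimulus: IL-6 (33 ng/mL); Incubation: compound pre-incubation 1 h before IL-6, then 6 h stimulation at 37 °C; Technique: luminescence from STAT3-driven luciferase reporter; Evaluation: % activation versus median of IL-6-stimulated wells; Controls: IL-6-only high control.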
APP 5'UTR act = activates APP 5'UTR luciferase reporter; SH-SY5Y APP 5'UTR luciferase reporter, luminescence; zero percent = DMSO vehicle wells; hit rate 1% among 190,000; activation, % at 2 µM;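 active means activation above a set limit, based on mean plus 3 SD of controls, cut at about 140% in these data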
Active calls of the source: *; . = no result shown. Shown are actives, neighbours in structure and some others; about 5.1% of the full set was active somewhere.

SMILES | STAT1 inh | STAT3 blocker | STAT1 act | NF-kB expr up | STAT3 activator | APP 5'UTR act
O=C(N/N=C1\CCCc2c1[nH]c1ccc([N+](=O)[O-])cc21)c1ccncc1 | -8 | 9 | 107 | 1.1 | 96 | 0
O=C(CSc1nc(-c2ccccc2)ns1)N1CCOCC1 | -47 | 18 | 142* | 3 | 94 | 116
COCc1nc2sc3c(c2c(=O)[nH]1)CCCC3 | -2 | 8 | 102 | 1.5 | 92 | -8
Cc1ccc(Nc2nc(N)nc(CC#N)n2)cc1 | -40 | -3 | 137* | 1.5 | 106 | 43
CC(c1nccs1)N(C)C(=O)CCc1nnc(CCc2ccccc2)o1 (stereo not drawn) | -13 | -1 | 110 | 1.1 | 104 | 17
Clc1ccc2nc(CSc3nnc4ccccn34)cn2c1 | -45 | -2 | 141* | 3.1 | 105 | 107
O=C1c2cccc(Cl)c2C(=O)c2c1cccc2N1CCCC1 | 8 | -29 | 100 | . | 137* | 11
Cc1ccc(-c2ccc(/C=N/N3C(=O)C4C5C=CC(CC5)C4C3=O)o2)c([N+](=O)[O-])c1 (stereo not drawn) | -2 | 9 | 102 | 0.95 | 97 | 3
CCOc1ccc(Cn2c(C)nc([N+](=O)[O-])c2SCC(O)CCl)cc1[N+](=O)[O-] (stereo not drawn) | -1 | 1 | 101 | 1.5 | 100 | -8
CN(c1ccccc1)S(=O)(=O)c1ccc(NC(=O)c2ccco2)cc1 | -37 | 14 | 132* | 0.94 | 97 | 10
Cc1ccc2nc(C)c(C(=O)NN=C3CCN(C)CC3)n2c1 | 7 | 5 | 94 | 0.94 | 104 | -68
O=C(CSc1ncnc2ccccc12)c1ccc2c(c1)OCCO2 | -25 | 15 | 123 | 2.2 | 86 | 125
O=[N+]([O-])c1ccc(Oc2ccc(C(F)(F)F)cn2)cc1 | -48 | 10 | 142* | 1.4 | 95 | -8
COc1cc(C2C(C#N)=C(N)Oc3cc(N(C)C)ccc32)cc2c1OCO2 (stereo not drawn) | -12 | -29 | 111 | 4.8* | 131 | -97
CCOc1cc(/C=N\Nc2nc(Nc3ccccc3)nc(N3CCOCC3)n2)ccc1OC(=O)c1ccco1 | -6 | 8 | 106 | 0.51 | 92 | 2
COc1ccc(COCC(O)CN2CCc3ccccc3C2)cc1OC (stereo not drawn) | 6 | 12 | 94 | 0.96 | 96 | 5
CC(C)C(=O)NCCSc1c[nH]c2ccccc12 | -2 | -15 | 102 | 1.2 | 121 | -6
CC(OC(=O)c1cc(=O)[nH]c2ccccc12)C(=O)c1ccccc1 (stereo not drawn) | -2 | 8 | 101 | 1.1 | 98 | 8
O=C(O/N=C1/CCSc2ccccc21)c1ccc(F)cc1 | -4 | -38 | 104 | 1.2 | 135* | 2
Cc1cc(=O)[nH]c(SCC(=O)NCC2CCCCC2)c1C#N | 0 | 4 | 97 | 1.1 | 101 | 0
CCOC(=O)C(=CNc1ccc2c(c1)nnn2-c1ccc(Cl)cc1)C(=O)OCC | -3 | 10 | 102 | 0.94 | 94 | 11
NC(=O)C1CCN(c2ncc(C(F)(F)F)cc2Cl)CC1 | -2 | -3 | 101 | 1.1 | 106 | 23
CC(CC(=O)N1CCc2ccccc21)c1ccccc1 (stereo not drawn) | -8 | 10 | 106 | 1.4 | 92 | .
COC(=O)c1ccc(OCC(=O)c2ccccc2)cc1 | -42 | 11 | 139* | 4.1* | 96 | 116
Cc1ccc(OCC(=O)Nc2ccc(N(C)C)cc2)cc1 | 9 | 5 | 91 | 1 | 100 | 12
SMILES | STAT1 inh | STAT3 blocker | STAT1 act | NF-kB expr up | STAT3 activator | APP 5'UTR act
CC(C)CN(C(=O)CN1CCc2ccccc21)c1c(N)n(CC(C)C)c(=O)[nH]c1=O | 5 | -37 | 95 | 1.1 | 133* | 6
CCCCN(CC)C(=O)Cn1c(=O)sc2ccccc21 | 11 | -1 | 89 | 1.2 | 102 | 21
CCN=c1scc(-c2ccco2)n1/N=C/c1ccc(O)cc1 | -11 | 23 | 110 | 1.1 | 86 | 78
Cc1ccc(C)c(-n2cc[nH]c2=S)c1 | -2 | 10 | 102 | 0.92 | 95 | 12
O=C(O)c1cnc(-c2ccccc2)nc1Sc1ccccc1Cl | -3 | -40 | 103 | 1 | 135* | -12
Brc1ccccc1/C=N/Nc1ccccn1 | -25 | -37 | 122 | 2.1 | 133 | 42
O=C(Oc1ccc(F)cc1C(=O)/C=C/c1cccs1)c1cccc([N+](=O)[O-])c1 | -18 | -22 | 116 | 4.5* | 123 | -43
Nc1ccc(-c2nc3ccc(N)cc3[nH]2)cc1 | -32 | -11 | 127 | . | 114 | 16
CCOc1ccc2ccccc2c1CNCCN1CCOCC1 | -3 | 1 | 102 | 7.7* | 99 | 2
Cc1cc2nc(-c3cccnc3SCC(=O)NCc3ccco3)[nH]c2cc1C | 1 | 24 | 99 | 5.3* | 84 | 119
CC(/C=N/NC(=O)CSc1ccccn1)=C\c1ccc(C(C)C)cc1 | -27 | -12 | 124 | 1.5 | 114 | 37
COc1cccc(-c2cc(C(=O)NC3CCCC3)no2)c1 | -50 | 15 | 144* | 4.9* | 89 | 18
CC(C)(C)c1ccc(OCCCC(=O)N2CCOCC2)cc1 | -36 | -16 | 132* | 1.5 | 118 | 15
COC(=O)c1ccccc1N1CCS(=O)(=O)CC1 | -10 | 6 | 108 | 0.97 | 101 | 4
COC(=O)c1ccnc(SCC(=O)c2ccccc2)c1 | -35 | 4 | 132* | 2 | 104 | 119
O=C1c2ccccc2C(=O)N1CCc1c[nH]c2ccc(O)cc12 | -37 | 30 | 132* | 1.9 | 77 | 14
c1ccc(-c2cnc(-c3cccnc3)o2)cc1 | -38 | 4 | 135* | 1.6 | 100 | 37
CC(=O)N1CCN(c2ccccc2NC(=O)Cc2ccc(Cl)cc2)CC1 | 8 | 7 | 91 | 1.2 | 100 | 5
O=C(O)c1ccc(Br)cn1 | 0 | 8 | 99 | 1.3 | 96 | 21
Cc1ccc(C(=O)Nc2nc(=O)n(C(=O)c3ccccc3Cl)s2)cc1 | -44 | -19 | 141* | 1.2 | 122 | 25
O=C(O)C(=O)/C(=C\c1cccc2ccccc12)c1ccc2ccccc2n1 | 8 | -29 | 91 | 1.1 | 126 | 0
O=S(=O)(c1ccccc1)N1CCN(c2cc(-c3ccccc3)nc3ncnn23)CC1 | 32 | 16 | 72 | 0.6 | 93 | -4
Cn1ccnc1SCC(=O)Nc1cccc(S(=O)(=O)N2CCCCC2)c1 | -1 | 12 | 101 | 1.1 | 93 | -14
Cc1nn(-c2ccccc2)c(Cl)c1/C=N/Nc1nnc(C)c(=O)[nH]1 | 1 | 0 | 98 | 1.8 | 102 | 13
O=C(Nc1ccccc1)c1ccc2snnc2c1 | -13 | 20 | 111 | 1.4 | 84 | -8
